From ChEMBL document CHEMBL1781968, “δ-Carbolines and their ring-opened analogs: synthesis and evaluation against fungal and bacterial opportunistic pathogens” (Eur J Med Chem, 2011)
Activity calls are given as the source filed them. No cut-off for these calls is given here.

Key:
Staphylococcus aureus [1] = assay: Antibacterial activity against Staphylococcus aureus ATCC 29213 by NCCLS method; format: functional, organism-based
Summary of the method: (§1)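 Broth microdilution (modified NCCLS). Samples in DMSO serially diluted in 0.9% saline, tested in duplicate, highest final concentration 20 μg/mL. Inoculum matched to 0.5 McFarland standard by absorbance at 630 nm, then diluted in cation-adjusted Mueller–Hinton broth. Growth, solvent and medium controls on each plate. Absorbance at 530 nm read before and after incubation. IC50 taken from percent growth versus concentration plot; MIC is lowest concentration with no detectable growth; MBC is lowest concentration killing the organism.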

Staphylococcus aureus [2] = assay: Antibacterial activity against methicillin-resistant Staphylococcus aureus ATCC 33591 by NCCLS method; format: functional, organism-based; summary of the method: as §1
Escherichia coli [3] = assay: Antibacterial activity against Escherichia coli at 20 ug/ml by NCCLS method; format: functional, organism-based
Summary of the method: (§2)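 Modified NCCLS broth microdilution. DMSO-dissolved samples serially diluted in 0.9% saline, tested in duplicate, final concentrations starting at 20 μg/mL. Inoculum set to 0.5 McFarland (absorbance 630 nm) and diluted in cation-adjusted Mueller–Hinton broth. Growth, solvent and medium controls on each plate. Read at 530 nm before and after incubation. IC50 from percent growth versus concentration. MIC is lowest concentration with no detectable growth.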

[4] = system: Mycobacterium intracellulare; assay: Antibacterial activity against Mycobacterium intracellular ATCC 23068 by alamar blue method; format: functional, organism-based
Summary of the method: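 Modified Alamar blue method (Franzblau). Samples in DMSO serially diluted in 0.9% saline, in duplicate, final concentrations starting at 20 μg/mL. Inoculum adjusted to 0.5 McFarland, then diluted in Middlebrook 7H9 with OADC enrichment plus 5% Alamar blue. Fluorescence read (ex 544/em 590 nm) before and after incubation. IC50 from percent growth versus concentration. MIC is no detectable growth.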

[5] = Cytotoxicity against african green monkey Vero cell after 48 hrs by neutral red uptake assay; format: cell-based; details: chlorocebus sabaeus, Vero cells; read-out: TC50
Summary of the method: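 VERO kidney fibroblasts seeded at 25,000 cells/well and incubated 24 h. Compounds added, highest concentration 10 μg/mL, then 48 h further incubation. Viable cells measured by neutral red assay. IC50 taken from growth-inhibition dose curves. Doxorubicin as positive control, DMSO as vehicle control.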

Candida albicans = assay: Antifungal activity against Candida albicans ATCC 90028 by NCCLS method; format: functional, organism-based
Summary of the method: (§3)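 Modified NCCLS microdilution for fungi. Samples in DMSO serially diluted with 0.9% saline, in duplicate, final concentrations from 20 μg/mL down. Inocula matched to 0.5 McFarland (630 nm) and diluted in Sabouraud dextrose broth. Growth, solvent and medium controls included. OD 530 nm read before and after incubation. IC50 from percent growth curve. MIC is no detectable growth. MFC is lowest concentration killing the organism.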

Cryptococcus neoformans = assay: Antifungal activity against Cryptococcus neoformans ATCC 90113 by NCCLS method; format: functional, organism-based; summary of the method: as §3
Aspergillus fumigatus [6] = assay: Antifungal activity against Aspergillus fumigatus ATCC 204305 by NCCLS method; format: functional, organism-based; summary of the method: as §3
Escherichia coli [7] = assay: Antibacterial activity against Escherichia coli by NCCLS method; format: functional, organism-based; summary of the method: as §2
Aspergillus fumigatus [8] = assay: Antifungal activity against Aspergillus fumigatus ATCC 204305 at 20 ug/ml by NCCLS method; format: functional, organism-based; summary of the method: as §3

Row | Compound | IC50 (Staphylococcus aureus [1]) [µg/mL] | MBC (Staphylococcus aureus [1]) [µg/mL] | MIC (Staphylococcus aureus [1]) [µg/mL] | IC50 (Staphylococcus aureus [2]) [µg/mL] | MBC (Staphylococcus aureus [2]) [µg/mL] | MIC (Staphylococcus aureus [2]) [µg/mL] | IC50 [4] [µg/mL] | MBC [4] [µg/mL] | MIC [4] [µg/mL] | CC50 at 48 h [5] [µg/mL] | IC50 (Candida albicans) [µg/mL] | MFC (Candida albicans) [µg/mL] | MIC (Candida albicans) [µg/mL] | IC50 (Cryptococcus neoformans) [µg/mL] | MFC (Cryptococcus neoformans) [µg/mL] | MIC (Cryptococcus neoformans) [µg/mL] | IC50 (Aspergillus fumigatus [6]) [µg/mL] | IC50 (Escherichia coli [7]) [µg/mL] | MBC (Escherichia coli [7]) [µg/mL] | MIC (Escherichia coli [7]) [µg/mL] | other results
1 | COc1cccc(N(CCCCCC2CCCCC2)c2ccc[n+](C)c2)c1.[I-] | 0.8 | 20 | 1.3 | 4.8 | 20 | 10 | 3.3 | 10 | 5 | – | – | – | – | – | – | – | – | – | – | – | Activity (Escherichia coli [3]): inactive
2 | C[n+]1cccc2c1c1cc(F)ccc1n2CCCCCC1CCCCC1.[I-] | 0.7 | 20 | 1.3 | 2.8 | 20 | 5 | 1.2 | 5 | 2.5 | > 10 | 6.5 | 20 | 20 | 0.6 | 1.3 | 1.3 | 12 | 13 | > 20 | > 20 | MFC (Aspergillus fumigatus [6]): > 20 µg/mL; MIC (Aspergillus fumigatus [6]): 20 µg/mL
3 | Cc1ccc2c(c1)c1c(ccc[n+]1C)n2CCCCCC1CCCCC1.[I-] | 0.4 | 10 | 0.6 | 1.6 | 10 | 5 | 1.5 | 5 | 2.5 | > 10 | 2.9 | 20 | 5 | 1.3 | 2.5 | 2.5 | 17 | 5.6 | > 20 | > 20 | MFC (Aspergillus fumigatus [6]): > 20 µg/mL; MIC (Aspergillus fumigatus [6]): 20 µg/mL
4 | C[n+]1cccc(N(CCCCCC2CCCCC2)c2ccccc2C#N)c1.[I-] | 1.3 | 10 | 2.5 | 6.4 | 20 | 20 | 3.5 | 20 | 5 | – | – | – | – | – | – | – | – | – | – | – | Activity (Escherichia coli [3]): inactive
5 | COc1ccc(N(CCCCCC2CCCCC2)c2ccc[n+](C)c2)cc1.[I-] | 0.3 | 10 | 0.6 | 1.9 | 10 | 5 | 1 | 5 | 1.3 | > 10 | – | – | – | – | – | – | – | 5.4 | > 20 | > 20 | Activity (Aspergillus fumigatus [8]): inactive
6 | C[n+]1cccc2c1c1cccc(Cl)c1n2CCCCCC1CCCCC1.[I-] | 0.2 | 10 | 0.3 | 1.2 | 5 | 2.5 | 0.5 | 5 | 0.6 | > 10 | 2.5 | 5 | 5 | 0.3 | 0.6 | 0.6 | 16 | 5.7 | > 20 | > 20 | MFC (Aspergillus fumigatus [6]): 20 µg/mL; MIC (Aspergillus fumigatus [6]): 20 µg/mL
7 | C[n+]1cccc(N(CCCCCC2CCCCC2)c2ccc(C#N)cc2)c1.[I-] | 2.5 | 20 | 5 | 6.2 | 20 | 10 | 2.8 | 5 | 5 | > 10 | – | – | – | – | – | – | – | – | – | – | Activity (Aspergillus fumigatus [8]): inactive; Activity (Escherichia coli [3]): inactive
8 | CSc1ccc2c(c1)c1c(ccc[n+]1C)n2CCCCCC1CCCCC1.[I-] | 0.4 | 5 | 0.6 | 1.1 | 10 | 2.5 | 0.7 | 2.5 | 1.3 | > 10 | 2.1 | 5 | 5 | 0.3 | 0.6 | 0.6 | 13 | 5.6 | > 20 | > 20 | MFC (Aspergillus fumigatus [6]): 20 µg/mL; MIC (Aspergillus fumigatus [6]): 20 µg/mL
9 | C[n+]1cccc2c1c1cc(C(F)(F)F)ccc1n2CCCCCC1CCCCC1.[I-] | 0.4 | 10 | 0.6 | 1.2 | 10 | 2.5 | 0.8 | 2.5 | 1.3 | > 10 | 5.8 | 20 | 10 | 0.4 | 1.3 | 0.6 | 18 | 7.6 | > 20 | > 20 | MFC (Aspergillus fumigatus [6]): > 20 µg/mL; MIC (Aspergillus fumigatus [6]): > 20 µg/mL
10 | C[n+]1cccc(N(CCCCCC2CCCCC2)c2cccc(C#N)c2)c1.[I-] | 0.8 | 20 | 1.3 | 3.9 | 10 | 10 | 2 | 10 | 2.5 | – | – | – | – | – | – | – | – | – | – | – | Activity (Escherichia coli [3]): inactive
11 | COc1ccc2c(c1)c1c(ccc[n+]1C)n2CCCCCC1CCCCC1.[I-] | 0.7 | 20 | 1.3 | 3.3 | 20 | 5 | 1.6 | 2.5 | 2.5 | > 10 | 7.4 | > 20 | 20 | 0.7 | 1.3 | 1.3 | 16 | 12 | > 20 | > 20 | MFC (Aspergillus fumigatus [6]): > 20 µg/mL; MIC (Aspergillus fumigatus [6]): > 20 µg/mL
12 | C[n+]1cccc(N(CCCCCC2CCCCC2)c2ccc(F)cc2)c1.[I-] | 0.7 | 10 | 1.3 | 3 | 20 | 5 | 3.2 | 10 | 5 | > 10 | – | > 20 | – | – | – | – | – | 18 | > 20 | > 20 | Activity (Aspergillus fumigatus [8]): inactive
13 | C[n+]1cccc2c1c1cc(C#N)ccc1n2CCCCCC1CCCCC1.[I-] | 2.6 | 20 | 5 | 5.8 | 20 | 10 | 2.1 | 5 | 2.5 | > 10 | 19 | > 20 | 20 | 2.8 | 5 | 5 | – | – | – | – | Activity (Aspergillus fumigatus [8]): inactive; Activity (Escherichia coli [3]): inactive
14 | C[n+]1cccc2c1c1ccc(Cl)cc1n2CCCCCC1CCCCC1.[I-] | 0.4 | 5 | 0.6 | 1.2 | 2.5 | 2.5 | 0.7 | 5 | 1.3 | > 10 | 2.9 | 10 | 5 | 0.3 | 0.6 | 0.6 | 16 | 5.9 | > 20 | > 20 | MFC (Aspergillus fumigatus [6]): > 20 µg/mL; MIC (Aspergillus fumigatus [6]): 20 µg/mL
